From ChEMBL document CHEMBL1127433, “N6-substituted adenosine receptor agonists. Synthesis and pharmacological activity as potent antinociceptive agents” (J Med Chem, 1994) come the findings set out here.

The source made the active and inactive calls. The rule behind the calls is not given here.

The first test relates to Mus musculus. Briefly: Effective dose of compound for phenylbenzoquinone-Induced writhing in mice after peroral administration expressed as analgesic activity; Not dose dependent. The note with it: po. The test is classed as functional. The method, boiled down: (§1)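 Mice dosed orally (0.5 mL/20 g); 1 h later given 0.02% phenylbenzoquinone in hydroalcoholic solution ip (0.20-0.24 mL). Writhings and stretches counted from minute 5 to minute 10. Six animals per group. Inhibition taken against the control mean; ED50 (50% decrease) by linear regression.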
(In general: An intraperitoneal irritant provokes the stretching counted in writhing tests.)
`O=C(NC1CC1)[C@H]1O[C@@H](n2cnc3c(NCCc4cn(Cc5cccnc5)c5ccccc45)ncnc32)[C@H](O)[C@@H]1O`: the ED50 (in general, the dose that gives a 50% effect, or the effect in half of the subjects) is more than 30 mg/kg.
`Cc1ccc(Cn2cc(CCNc3ncnc4c3ncn4C3O[C@H](C(=O)NC4CC4)[C@@H](O)[C@H]3O)c3ccccc32)cc1` (stereo partly drawn) displayed an ED50 of less than 3 mg/kg.
In the case of `OC[C@H]1OC(n2cnc3c(NCCc4cn(Cc5ccccc5)c5ccccc45)ncnc32)[C@H](O)[C@@H]1O` (stereo partly drawn), the ED50 was more than 30 mg/kg.

For another test, the system named is Mus musculus. Description: Effective dose of compound for phenylbenzoquinone-Induced writhing in mice after peroral administration expressed as analgesic activity; Inactive. The format is functional, organism-based.
Conditions: not given
The method, boiled down:
as §1
With `O=C(NC1CC1)[C@H]1OC(n2cnc3c(NCCc4cn(Cc5ccc(Cl)cc5)c5ccc(Cl)cc45)ncnc32)[C@H](O)[C@@H]1O` (stereo partly drawn), the ED50 entry was “inactive”.
With `COCCNC(=O)[C@H]1O[C@@H](n2cnc3c(NCCc4cn(Cc5ccc(Cl)cc5)c5ccccc45)ncnc32)[C@H](O)[C@@H]1O`, the ED50 entry is “inactive”.

The next test concerns the target T1, Adenosine A2 receptor (Rattus norvegicus) (UniProt P29276+P30543). Briefly: Percent displacement from adenosine A2 receptor at 10e-7 M in rat striatal membrane in vitro. The test is classed as cell membranes. The note with it: Striatum.
In turn, `O=C(NC1CC1)[C@H]1OC(n2cnc3c(NCCc4cn(Cc5ccc(Cl)cc5)c5ccc(Cl)cc45)ncnc32)[C@H](O)[C@@H]1O` (stereo partly drawn) registered a Displacement of 23%.
The same measure, in the same setting: the result for `COCCNC(=O)[C@H]1O[C@@H](n2cnc3c(NCCc4cn(Cc5ccc(Cl)cc5)c5ccccc45)ncnc32)[C@H](O)[C@@H]1O` reads 0%; that for `O=C(NC1CC1)[C@H]1O[C@@H](n2cnc3c(NCCc4cn(Cc5cccnc5)c5ccccc45)ncnc32)[C@H](O)[C@@H]1O`, 30%.
On to `Cc1ccc(Cn2cc(CCNc3ncnc4c3ncn4C3O[C@H](C(=O)NC4CC4)[C@@H](O)[C@H]3O)c3ccccc32)cc1` (stereo partly drawn), for which the Displacement amounted to 21%.
The compound `OC[C@H]1OC(n2cnc3c(NCCc4cn(Cc5ccccc5)c5ccccc45)ncnc32)[C@H](O)[C@@H]1O` (stereo partly drawn) showed a Displacement of 30%.

A further test deals with T2, Adenosine receptor A1 (Rattus norvegicus) (UniProt P25099).
T2 sequence (whole entry): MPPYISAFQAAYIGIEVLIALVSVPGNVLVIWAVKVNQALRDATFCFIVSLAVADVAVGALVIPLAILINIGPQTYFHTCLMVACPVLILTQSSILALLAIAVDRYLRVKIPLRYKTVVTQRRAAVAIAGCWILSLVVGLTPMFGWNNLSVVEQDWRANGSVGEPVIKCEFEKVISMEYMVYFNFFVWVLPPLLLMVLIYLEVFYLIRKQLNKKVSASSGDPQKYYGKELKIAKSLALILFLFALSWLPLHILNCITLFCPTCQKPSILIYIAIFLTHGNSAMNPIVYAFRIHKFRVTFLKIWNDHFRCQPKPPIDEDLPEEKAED
Briefly: Percent displacement from adenosine A1 receptor at 10e-7 M in rat brain membrane in vitro. The test is classed as cell membranes.
Conditions: not given
`O=C(NC1CC1)[C@H]1OC(n2cnc3c(NCCc4cn(Cc5ccc(Cl)cc5)c5ccc(Cl)cc45)ncnc32)[C@H](O)[C@@H]1O` (stereo partly drawn) had a Displacement of 49%.
Consider `COCCNC(=O)[C@H]1O[C@@H](n2cnc3c(NCCc4cn(Cc5ccc(Cl)cc5)c5ccccc45)ncnc32)[C@H](O)[C@@H]1O`, for which the Displacement was 13%.
For the compound `O=C(NC1CC1)[C@H]1O[C@@H](n2cnc3c(NCCc4cn(Cc5cccnc5)c5ccccc45)ncnc32)[C@H](O)[C@@H]1O`, the Displacement amounted to 78%.
`Cc1ccc(Cn2cc(CCNc3ncnc4c3ncn4C3O[C@H](C(=O)NC4CC4)[C@@H](O)[C@H]3O)c3ccccc32)cc1` (stereo partly drawn) yielded a Displacement of 37%.
Still for that read-out and setting: the figure for `OC[C@H]1OC(n2cnc3c(NCCc4cn(Cc5ccccc5)c5ccccc45)ncnc32)[C@H](O)[C@@H]1O` (stereo partly drawn) is 67%.

For another test, the target named is T3, Adenosine receptor A1 (Rattus norvegicus, UniProt P25099).
T3 sequence (P25099 whole entry): T2 sequence (whole entry)
Description: Binding affinity for adenosine A1 receptor in vitro using rat brain membranes. The format is cell membranes.
Conditions: not given
Put shortly:
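Whole rat brain membranes, homogenized in 50 mM Tris-HCl pH 7.4 and spun at 1090g then 48000g, pretreated with adenosine deaminase 1 U/mL for 30 min. Nonspecific binding defined with 10 μM PIA. Separated by GF/B filtration and scintillation counted, in triplicate. IC50 from log-logit regression, Ki via Cheng-Prusoff, one experiment.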
As for `COCCNC(=O)[C@H]1O[C@@H](n2cnc3c(NCCc4cn(Cc5ccc(Cl)cc5)c5ccccc45)ncnc32)[C@H](O)[C@@H]1O`, the Ki (in general, a measure of affinity in units of concentration, obtained from inhibition or displacement) is 0.89 µM.
Consider `O=C(NC1CC1)[C@H]1O[C@@H](n2cnc3c(NCCc4cn(Cc5cccnc5)c5ccccc45)ncnc32)[C@H](O)[C@@H]1O`, for which the affinity, expressed as Ki, was 0.026 µM.
`Cc1ccc(Cn2cc(CCNc3ncnc4c3ncn4C3O[C@H](C(=O)NC4CC4)[C@@H](O)[C@H]3O)c3ccccc32)cc1` (stereo partly drawn) displayed a Ki of 0.13 µM.
Take `OC[C@H]1OC(n2cnc3c(NCCc4cn(Cc5ccccc5)c5ccccc45)ncnc32)[C@H](O)[C@@H]1O` (stereo partly drawn): the Ki amounted to 0.05 µM.

The target in a further test is T1, Adenosine A2 receptor (Rattus norvegicus). Briefly: Percent displacement from adenosine A2 receptor at 10e-5 M in rat striatal membrane in vitro. The format is cell membranes.
Conditions: not given
The compound `O=C(NC1CC1)[C@H]1OC(n2cnc3c(NCCc4cn(Cc5ccc(Cl)cc5)c5ccc(Cl)cc45)ncnc32)[C@H](O)[C@@H]1O` (stereo partly drawn) had a Displacement of 79%.
The compound `COCCNC(=O)[C@H]1O[C@@H](n2cnc3c(NCCc4cn(Cc5ccc(Cl)cc5)c5ccccc45)ncnc32)[C@H](O)[C@@H]1O` yielded a Displacement of 36%.
The compound `O=C(NC1CC1)[C@H]1O[C@@H](n2cnc3c(NCCc4cn(Cc5cccnc5)c5ccccc45)ncnc32)[C@H](O)[C@@H]1O` displayed a Displacement of 98%.
`Cc1ccc(Cn2cc(CCNc3ncnc4c3ncn4C3O[C@H](C(=O)NC4CC4)[C@@H](O)[C@H]3O)c3ccccc32)cc1` (stereo partly drawn) had a Displacement of 89%.
`OC[C@H]1OC(n2cnc3c(NCCc4cn(Cc5ccccc5)c5ccccc45)ncnc32)[C@H](O)[C@@H]1O` (stereo partly drawn) returned a Displacement of 95%.

A further test has as its target T2, Adenosine receptor A1 (Rattus norvegicus). Description: Percent displacement from adenosine A1 receptor at 10e-5 M in rat brain membrane in vitro. The test is classed as cell membranes.
Conditions: not given
With `O=C(NC1CC1)[C@H]1OC(n2cnc3c(NCCc4cn(Cc5ccc(Cl)cc5)c5ccc(Cl)cc45)ncnc32)[C@H](O)[C@@H]1O` (stereo partly drawn), the Displacement amounted to 100%.
Same read-out and setting: the result for `COCCNC(=O)[C@H]1O[C@@H](n2cnc3c(NCCc4cn(Cc5ccc(Cl)cc5)c5ccccc45)ncnc32)[C@H](O)[C@@H]1O` reads 90%.
For `O=C(NC1CC1)[C@H]1O[C@@H](n2cnc3c(NCCc4cn(Cc5cccnc5)c5ccccc45)ncnc32)[C@H](O)[C@@H]1O`, the Displacement is 97%.
Consider `Cc1ccc(Cn2cc(CCNc3ncnc4c3ncn4C3O[C@H](C(=O)NC4CC4)[C@@H](O)[C@H]3O)c3ccccc32)cc1` (stereo partly drawn), for which the Displacement amounted to 97%.
On the same count and under the same terms, the figure for `OC[C@H]1OC(n2cnc3c(NCCc4cn(Cc5ccccc5)c5ccccc45)ncnc32)[C@H](O)[C@@H]1O` (stereo partly drawn) is 100%.

The target in another test is Adenosine A2 receptor (Rattus norvegicus, UniProt P29276+P30543). Description: Binding affinity for adenosine A2 receptor in vitro using rat striatal membrane. The format is cell membranes.
Conditions: not given
The method, boiled down:
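Rat striatal membranes in 50 mM Tris-HCl, 10 mM MgCl2, pH 7.7, adenosine deaminase treated (1 U/mL, 30 min). Incubated with [3H]NECA (4 nM, 50 μL) plus 0.11 μM cyclopentyladenosine and competitor for 60 min at 25 °C. Nonspecific binding defined with 5 μM NECA. GF/B filtration, scintillation counting, triplicate. IC50 from log-logit regression, Ki via Cheng-Prusoff, one experiment.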
In turn, `COCCNC(=O)[C@H]1O[C@@H](n2cnc3c(NCCc4cn(Cc5ccc(Cl)cc5)c5ccccc45)ncnc32)[C@H](O)[C@@H]1O` yielded a Ki of more than 10 µM.
`O=C(NC1CC1)[C@H]1O[C@@H](n2cnc3c(NCCc4cn(Cc5cccnc5)c5ccccc45)ncnc32)[C@H](O)[C@@H]1O`: the Ki stood at 0.183 µM.
The same measure, in the same setting: the result for `Cc1ccc(Cn2cc(CCNc3ncnc4c3ncn4C3O[C@H](C(=O)NC4CC4)[C@@H](O)[C@H]3O)c3ccccc32)cc1` (stereo partly drawn) reads 0.34 µM; that for `OC[C@H]1OC(n2cnc3c(NCCc4cn(Cc5ccccc5)c5ccccc45)ncnc32)[C@H](O)[C@@H]1O` (stereo partly drawn), 0.25 µM.
